How the values were obtained:
Type in all cases: functional
Settings in all cases: 144 h
Botrytis cinerea [1] = test: Antifungal activity against Botryotinia fuckeliana assessed as radial growth inhibition at 50 ug/mL measured after 6 days
Summary of the method: (§1)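 Radial growth inhibition of B. cinerea on glucose-malt-peptone agar (61 g/L, pH 6.5-7.0) in 9 cm dishes. Compound in acetone added to the medium at final 50-200 μg/mL, with equal acetone in the controls. A 5 mm mycelial disc from an actively growing culture was placed centrally. Growth was followed for 6 days; % inhibition from mean colony diameter versus untreated control. Triplicate, repeated at least three times.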

Botrytis cinerea [2] = test: Antifungal activity against Botryotinia fuckeliana assessed as radial growth inhibition at 100 ug/mL measured after 6 days; summary of the method: as §1
Botrytis cinerea [3] = test: Antifungal activity against Botryotinia fuckeliana assessed as radial growth inhibition at 200 ug/mL measured after 6 days; summary of the method: as §1

SMILES	inhibition at 50 µg/mL (Botrytis cinerea [1]) [%]	inhibition at 100 µg/mL (Botrytis cinerea [2]) [%]	inhibition at 200 µg/mL (Botrytis cinerea [3]) [%]
O=C(NN1Cc2ccccc2C1)c1ccccc1F	42	50	91
O=C(NN(Cc1ccccc1)Cc1ccccc1)c1ccccc1Cl	31	42	86
CN(C)NC(=O)c1ccccc1I	19	28	33
CN(C)NC(=O)c1ccccc1F	12	22	32
CN(C)NC(=O)c1ccccc1Cl	0	0	33
O=C(NN(Cc1ccccc1)Cc1ccccc1)c1ccccc1I	27	50	82
Cc1ccccc1C(=O)NN(Cc1ccccc1)Cc1ccccc1	48	55	88
O=C(NN1CCCCC1)c1ccccc1F	46	51	51
O=C(NN1CCCCC1)c1ccccc1Cl	36	40	57
O=C(NN1CCCCC1)c1ccccc1I	33	42	46
COc1ccccc1C(=O)NN1CCCCC1	38	47	51
O=C(NN(Cc1ccccc1)Cc1ccccc1)c1ccccc1 [N',N'-DIBENZYLBENZOHYDRAZIDE]	10	42	44
CN(C)NC(=O)c1ccccc1 [N',N'-DIMETHYLBENZOHYDRAZIDE]	24	45	51
O=C(NN1CCCCC1)c1ccccc1 [N-PIPERIDINOBENZAMIDE]	37	43	45

— ChEMBL document CHEMBL3044531, “Quantitative structure-antifungal activity relationships of some benzohydrazides against Botrytis cinerea” (2007)
